# Screening data: PubChem, Broad Institute
# Sampled rows, rich in hits. Any-hit rate of the full collection: about 3%.
# N-glyco inh = blocks N-linked glycosylation in D54 reporter cells; D54 ERlucT glycosylation luciferase reporter, 24 h; percent of 100 nM tunicamycin response; reporter increase, % at 12.5 µM; 360,000 tested, 0.23% active; AID 588692;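 active = mean luciferase reporter signal, scaled so untreated is 0 and the glycosylation-blocking control 100, at or above a set limit in every replicate; inconclusive = mean reaches the limit but not every replicate does; inactive = mean below the limit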;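 note: luciferase carries N-glycosylation sites so blocking glycosylation raises the light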
# PfHsp90 yeast 2 = inhibits growth of yeast expressing Plasmodium falciparum Hsp90; S. cerevisiae expressing PfHsp90, BacTiter-Glo ATP, 48 h; yeast lacking PDR1 and PDR3 efflux regulators; inhibition, % at 9.4 µM; 310,000 tested, 0.32% active;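 active = every replicate shows inhibition above about 80%, whatever the replicate mean, limit read from the data; inconclusive = mean inhibition reaches the set limit but some replicate falls short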
# HSF-1 act = increases HSF-1 driven luciferase reporter signal; NIH3T3-HGL HSF-1 luciferase reporter, MG132, 8 h; 100% = twice DMSO control signal; activation, % at 9 µM; 300,000 tested, 1.7% active;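 active = mean replicate activation of at least 50% with a set share of replicates each reaching 50%; inconclusive = only one of those two conditions met; inactive = mean below 50% and too few replicates reaching it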
# T cruzi inh = T. cruzi replication inhibition; T. cruzi beta-gal in NIH3T3, luminescence, 90 h; 300,000 tested, 1.4% active; inhibition, % (no concentration beside the values);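 active = mean inhibition across valid replicates above about 55%, limit read from the data; inconclusive = mean below that limit but half or more replicates reach it; inactive = mean below it, under half of replicates reach it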;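 note: signal also drops with host cell toxicity which is not excluded here; higher percent means less beta-gal luminescence so fewer parasites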
#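 Incubation – ≥90 h infection period, 3 h prior cell attachment · System – NIH/3T3 fibroblasts plus reporter T. cruzi · Doses – compound pinned at 50 nL/well, DMSO · Read-out basis – percent inhibition of parasite-derived β-gal signal · Signal – luminescent β-galactosidase signal after 60 min lysis · Also added – 5000 T. cruzi trypomastigotes/well · Medium – Low-serum DMEM with 2% FBS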
# PvdQ acylase = blocks Pseudomonas aeruginosa PvdQ acylase activity | inhibition, % at 10 µM | purified PvdQ acylase, fluorescence plate reader | 340,000 tested, 0.063% active; in the data active = inhibition above about 30%, passing the limit was not always enough; inconclusive = no clear call, values can overlap the other calls
# CaV13 ICDI inh = Primary screen for inhibitors of IQ motif and Ca2+-dependent inactivation inhibitor domain binding in CACNA1D, Förster resonance energy transfer in living cells, …; inhibition, % at 12.3 µM; HEK cells, CFP/YFP FRET ICDI-IQ, plate reader, 10 min; percent FRET-ratio fall versus neutral wells; 340,000 tested, 0.098% active;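 active = mean replicate inhibition of at least 30% and at least 1% of replicates passing that level; inconclusive = only one of the two criteria is met; inactive = neither criterion is met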
# Numbers stand for hits; 0 = inactive; ? = inconclusive; - = no result given.
SMILES,N-glyco inh,PfHsp90 yeast 2,HSF-1 act,T cruzi inh,PvdQ acylase,CaV13 ICDI inh
CC1(C(=O)NS(=O)(=O)c2ccccc2Cl)CCN1C(=O)c1ccco1 (centres undefined),0,-,-,-,-,0
COc1ccc2cc(CN(Cc3ccco3)C(c3nnnn3C3CCCCC3)C(C)C)c(=O)[nH]c2c1 (centres undefined),0,0,70,0,0,-
COc1ccc(-c2cc(C(=O)Nc3ccccc3)on2)cc1,0,0,0,0,0,0
CCOC(=O)C1CCN(C2CCN(Cc3nc(-c4ccccc4)no3)CC2)CC1,0,0,0,0,0,0
COC(=O)c1cc2c(c3c4cc(OC)ccc4n(S(=O)(=O)c4ccc(OC)cc4)c13)C(=O)N(Cc1ccc(N(C)C)cc1)C2,-,-,-,-,-,0
Cc1cc(C)c(S(=O)(=O)N2CCC(C(=O)NCc3ccco3)CC2)c(C)c1,0,0,53.6,0,0,0
CCCOc1ccc(-c2c(=O)n(OCC(=O)OCC)c3ccccc3[n+]2[O-])cc1,0,0,56,0,0,0
N#Cc1cc(Oc2cccc3cccnc23)c(-n2nnc3ccccc32)cc1C#N,0,0,211,57,0,0
CCCOc1cccc(-c2cc(C(=O)N/N=C/c3cccnc3)c3ccccc3n2)c1,0,0,-,-,0,0
CCc1ccc(S(=O)(=O)Nc2ccc(O)c3ccccc23)cc1,0,0,78.3,0,0,0
CCN(CC(=O)Nc1ccc2c(c1)OCCO2)C(=O)COc1ccc(C(C)=O)cc1,0,-,-,-,-,0
Cc1cccc(C(=O)NNC(=O)CCn2nnc3ccccc32)c1,0,0,88.8,0,0,0
COCCNc1nc(NCCCN2CCCC2=O)c2sccc2n1,0,-,-,-,-,0
O=C(Nc1nc(-c2ccco2)c(-c2ccco2)s1)c1cnccn1,-,-,0,70,-,0
CCNC(=O)C1(C)CCCN1Cc1c(F)cccc1F (centres undefined),0,-,-,-,-,0
CC(=O)Nc1ccc(NC2=C(Cl)C(=O)c3ccccc3C2=O)cc1,-,-,0,?,-,0
CCCCC(=O)NC(c1cccc([N+](=O)[O-])c1)c1ccc2cccnc2c1O (centres undefined),0,115.0,-,-,0,0
CCN(CC)C(=O)C1=C(C)N(Cc2ccc(C(C)(C)C)cc2)C(=O)C(CC(=O)NCC2CCCCC2)C1 (centres undefined),0,-,-,-,-,0
OCc1nc2ccccc2n1CCCc1ccccc1,0,-,-,-,-,0
O=C(N[C@H](C(=O)N1CCC[C@H]1C(=O)NC1CCCC1)C1CCCCC1)c1ccc(Cl)cc1Cl,-,-,-,-,-,0
OC(c1cc(-c2ccc(C(F)(F)F)cc2)nc(C(F)(F)F)c1)C1CCCCN1 (centres undefined),0,0,0,56,0,0
CCc1cccc(NC(=O)c2cnn(-c3ccccc3)c2C)c1,0,0,0,0,0,0
COc1ccc(/C=N/NC(=S)N[C@H]2CC3CCC2C3)cc1 (some centres undefined),0,0,0,0,0,0
CN(C)CCCN(C(=O)c1cc(-c2cccs2)nc2ccccc12)c1nc2c(F)cccc2s1,0,0,0,0,0,0
CCOC(=O)c1ccc(NC(=O)CC2C(=O)OCCN2CC)cc1 (centres undefined),0,108.5,0,0,0,0
SMILES,N-glyco inh,PfHsp90 yeast 2,HSF-1 act,T cruzi inh,PvdQ acylase,CaV13 ICDI inh
Cc1cc(NC(=O)CCS(=O)(=O)c2nc(-c3ccccc3)cc(C(F)(F)F)n2)no1,0,0,-,-,0,0
O=C1[C@H]2[C@@H](c3ccc(F)cc3)N3C(=O)N(c4cccc(F)c4)C(=O)[C@@]3(Cc3ccc(Cl)cc3)[C@H]2C(=O)N1C1CCCCC1,0,0,0,0,0,0
CC(C)Oc1cccc(C(=O)C2CCCN(Cc3cnc(N4CCCC4)s3)C2)c1 (centres undefined),0,0,0,82,0,0
O=c1c(Cl)c(Cl)cnn1Cc1ccccc1Cl,-,-,0,0,-,0
NC(=O)c1cnc(Cc2c[nH]c3ccccc23)c(I)c1,0,-,-,-,-,0
COc1cc(C(=O)NNC(=S)NC(=O)c2ccc(F)cc2)cc(OC)c1OC,0,0,0,65,0,0
O=C(OCc1cccc(Cl)c1)c1cc(S(=O)(=O)N2CCCCC2)ccc1N1CCOCC1,0,0,0,0,0,0
Cc1occc1C(=O)N/N=C/c1cccc2ccccc12,0,0,63,0,0,0
CC(=O)c1ccc(S(=O)(=O)NCC2CCN(C(=O)C(=O)c3cc4ccccc4o3)CC2)cc1,-,-,-,-,-,0
O=[N+]([O-])c1ccc(Nc2nc(NC3CCCCC3)nc(N3CCCC3)n2)cc1,0,0,0,65,0,0
c1ccc2oc(SCc3cn4ccccc4n3)nc2c1,0,0,64.0,0,0,0
COc1ccc(CNc2oc(COc3ccc(Cl)cc3)nc2C#N)cc1,0,0,0,66,0,0
CCC(=O)Nc1ccc(C(=O)Cn2nc(C(=O)O)c3ccccc3c2=O)cc1,-,-,-,-,-,0
CCOC(=O)C1CCCN(Cc2ccc(-c3ccccc3)cc2)C1 (centres undefined),0,0,0,68.2,0,0
CC(C)(C)OC(=O)CC1(C#N)c2ccccc2C(Br)=CN1C(=O)c1ccccc1 (centres undefined),0,0,0,0,0,0
CCCn1cnnc1CNC(=O)[C@@H](Cc1ccccc1)NC(=O)[C@H]1O[C@@H](n2ccc(=O)[nH]c2=O)[C@H](O)[C@@H]1O,-,-,-,-,-,0
CC(C)(C)c1nn(-c2ccccc2)c2[nH]c(=O)c(C=O)cc12,0,120,0,0,0,0
N#C/C(=C\c1ccc([N+](=O)[O-])o1)c1nc2ccccc2[nH]1,-,-,0,0,-,0
N#CC(c1ccc(Cl)cc1)c1cccc(Cl)n1 (centres undefined),0,0,0,0,117,0
COC(=O)C1=C(C)N(Cc2ccccc2C(F)(F)F)C(=NCc2cc(OC)c(OC)c(OC)c2)NC1c1cccc(Cl)c1 (centres undefined),-,-,-,-,-,0
CCC(=O)NC(c1ccccc1OC)c1ccc2cccnc2c1O (centres undefined),0,0,0,59.5,0,-
CCNC(=O)N1CCN(c2ccc(N3CCN(C(=O)NCC)[C@H](C)C3)c(C)c2)[C@@H](C)C1,-,-,-,-,-,0
Cc1ccccc1CC(=O)NC1CCCc2ccccc21 (centres undefined),0,0,65.0,0,0,0
CCOC(=O)C(CNc1ccc(OCc2ccccc2)cc1)NC(=O)c1ccccc1 (centres undefined),-,-,-,-,-,0
